Test results as given in ChEMBL document CHEMBL4118103, “Synthesis and Bioactivity Investigation of the Individual Components of Cyclic Lipopeptide Antibiotics” (J Med Chem, 2018).
≈ marks a conversion by molar mass, not a printed value. Bridge positions count the residues as written; N and C are the ends. Square brackets hold non-standard residues; d marks the D form. Peptide text beside a SMILES is read from it. * marks the point of attachment. Octanoyl(7-Me) = CC(C)CCCCCC(=O)*; Nonanoyl = CCCCCCCCC(=O)*; X1 = CC[C@H](C)CCCCC(=O)*; dDab = NCC[C@@H](N)C(=O)O; Heptanoyl = CCCCCCC(=O)*; Octanoyl = CCCCCCCC(=O)*; Dab = NCC[C@H](N)C(=O)O; Nva = CCC[C@H](N)C(=O)O

Key:
Escherichia coli [1] = test: Antibacterial activity against extended-spectrum beta-lactamase producing Escherichia coli isolate 14-11 after 18 hrs by agar dilution method; assay type: functional
In short: (§1)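 Serial two-fold agar dilution per CLSI; bacteria cultured in Mueller-Hinton broth, inoculum about 10^4 cfu/spot; final concentrations 0.03-128 µg/mL; plates incubated 35 °C for 18 h. MIC = lowest concentration preventing visible growth; representative of at least two independent experiments, a third run when the two disagreed.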

Klebsiella pneumoniae [2] = test: Antibacterial activity against NDM-1 producing Klebsiella pneumoniae ATCC BAA-2146 after 18 hrs by agar dilution method; assay type: functional; in short: as §1
Pseudomonas aeruginosa = test: Antibacterial activity against Pseudomonas aeruginosa ATCC 27853 after 18 hrs by agar dilution method; assay type: functional; in short: as §1
Acinetobacter baumannii = test: Antibacterial activity against Acinetobacter baumannii ATCC 19606 after 18 hrs by agar dilution method; assay type: functional; in short: as §1
Escherichia coli [3] = test: Antibacterial activity against Escherichia coli ATCC 25922 after 18 hrs by agar dilution method; assay type: functional; in short: as §1
[4] = Cytotoxicity against African green monkey Vero cells after 72 hrs by MTT assay; assay type: cell-based; details: chlorocebus sabaeus, Vero cells
In short: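 Vero cells seeded at 2x10^3 cells/well, incubated 24 h at 37 °C, 5% CO2, then exposed to compound 72 h; MTT added for 2 h, medium removed, formazan dissolved in DMSO, absorbance read at 570 nm. Viability relative to untreated cells (100%); CC50 as mean ± SD of three independent experiments, each in triplicate.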

Klebsiella pneumoniae [5] = test: Antibacterial activity against extended-spectrum beta-lactamase producing Klebsiella pneumoniae 700603 after 18 hrs by agar dilution method; assay type: functional; in short: as §1
[6] = ATCC 19606 = CIP 70.34 = JCM 6841, 18 h
[7] = Klebsiella pneumoniae, 700603, 18 h

MIC (Escherichia coli [1]; isolate 14-11, 18 h)	MIC (Klebsiella pneumoniae [2]; ATCC BAA-2146, 18 h)	MIC (Pseudomonas aeruginosa; ATCC 27853, 18 h)	MIC (Acinetobacter baumannii; [6])	MIC (Escherichia coli [3]; ATCC 25922, 18 h)	MIC (Klebsiella pneumoniae [5]; [7])	Compound	CC50 at 72 h [4]	MIC (Escherichia coli [1])	MIC (Klebsiella pneumoniae [2])	MIC (Pseudomonas aeruginosa)	MIC (Acinetobacter baumannii; ATCC 19606 = CIP 70.34 = JCM 6841)	MIC (Escherichia coli [3])	MIC (Klebsiella pneumoniae [5])
0.5 µg/mL (≈ 0.433 µM)	0.5 µg/mL (≈ 0.433 µM)	2 µg/mL (≈ 1.73 µM)	0.5 µg/mL (≈ 0.433 µM)	0.5 µg/mL (≈ 0.433 µM)	1 µg/mL (≈ 0.865 µM)	CC[C@H](C)CCCCC(=O)N[C@@H](CCN)C(=O)N[C@H](C(=O)N[C@@H](CCN)C(=O)N[C@H]1CCNC(=O)[C@H]([C@@H](C)O)NC(=O)[C@H](CCN)NC(=O)[C@H](CCN)NC(=O)[C@H](C(C)C)NC(=O)[C@@H](CC(C)C)NC(=O)[C@H](CCN)NC1=O)[C@@H](C)O (X1-[Dab]T[Dab][Dab][Dab][dL]V[Dab][Dab]T; lactam 4-C)	131 µg/mL (≈ 113 µM)						
						COLISTIN		0.5 µg/mL	1 µg/mL	2 µg/mL	0.5 µg/mL	1 µg/mL	1 µg/mL
1 µg/mL (≈ 0.855 µM)	1 µg/mL (≈ 0.855 µM)	2 µg/mL (≈ 1.71 µM)	1 µg/mL (≈ 0.855 µM)	1 µg/mL (≈ 0.855 µM)	1 µg/mL (≈ 0.855 µM)	CC(C)CCCCCC(=O)N[C@@H](CCN)C(=O)N[C@H](C(=O)N[C@@H](CCN)C(=O)N[C@H]1CCNC(=O)[C@H]([C@@H](C)O)NC(=O)[C@H](CCN)NC(=O)[C@H](CCN)NC(=O)[C@H](CC(C)C)NC(=O)[C@@H](CC(C)C)NC(=O)[C@H](CCN)NC1=O)[C@@H](C)O ({Octanoyl(7-Me)}-[Dab]T[Dab][Dab][Dab][dL]L[Dab][Dab]T; lactam 4-C)	87 µg/mL (≈ 74.4 µM)						
0.5 µg/mL (≈ 0.425 µM)	0.5 µg/mL (≈ 0.425 µM)	1 µg/mL (≈ 0.851 µM)	0.5 µg/mL (≈ 0.425 µM)	0.5 µg/mL (≈ 0.425 µM)	1 µg/mL (≈ 0.851 µM)	CCCCCCC(=O)N[C@@H](CCN)C(=O)N[C@H](C(=O)N[C@@H](CCN)C(=O)N[C@H]1CCNC(=O)[C@H]([C@@H](C)O)NC(=O)[C@H](CCN)NC(=O)[C@H](CCN)NC(=O)[C@H](CC(C)C)NC(=O)[C@@H](Cc2ccccc2)NC(=O)[C@H](CCN)NC1=O)[C@@H](C)O [POLYMYXIN B4] (Heptanoyl-[Dab]T[Dab][Dab][Dab][dF]L[Dab][Dab]T; lactam 4-C)	160 µg/mL (≈ 136 µM)						
1 µg/mL (≈ 0.864 µM)	1 µg/mL (≈ 0.864 µM)	1 µg/mL (≈ 0.864 µM)	1 µg/mL (≈ 0.864 µM)	0.5 µg/mL (≈ 0.432 µM)	1 µg/mL (≈ 0.864 µM)	CC[C@H](C)CCCCC(=O)N[C@@H](CCN)C(=O)N[C@H](C(=O)N[C@H](CCN)C(=O)N[C@H]1CCNC(=O)[C@H]([C@@H](C)O)NC(=O)[C@H](CCN)NC(=O)[C@H](CCN)NC(=O)[C@H]([C@@H](C)O)NC(=O)[C@@H](CC(C)C)NC(=O)[C@H](CCN)NC1=O)[C@@H](C)O (X1-[Dab]T[dDab][Dab][Dab][dL]T[Dab][Dab]T; lactam 4-C)	145 µg/mL (≈ 125 µM)						
0.5 µg/mL (≈ 0.424 µM)	0.5 µg/mL (≈ 0.424 µM)	4 µg/mL (≈ 3.39 µM)	0.12 µg/mL (≈ 0.102 µM)	0.25 µg/mL (≈ 0.212 µM)	1 µg/mL (≈ 0.849 µM)	CC[C@H](C)CCCCC(=O)N[C@@H](CCN)C(=O)N[C@H](C(=O)N[C@H](CO)C(=O)N[C@H]1CCNC(=O)[C@H]([C@@H](C)O)NC(=O)[C@H](CCN)NC(=O)[C@H](CCN)NC(=O)[C@H]([C@@H](C)O)NC(=O)[C@@H](Cc2ccccc2)NC(=O)[C@H](CCN)NC1=O)[C@@H](C)O	160 µg/mL (≈ 136 µM)						
0.5 µg/mL (≈ 0.428 µM)	1 µg/mL (≈ 0.855 µM)	2 µg/mL (≈ 1.71 µM)	1 µg/mL (≈ 0.855 µM)	1 µg/mL (≈ 0.855 µM)	1 µg/mL (≈ 0.855 µM)	CC[C@H](C)CCCCC(=O)N[C@@H](CCN)C(=O)N[C@H](C(=O)N[C@@H](CCN)C(=O)N[C@H]1CCNC(=O)[C@H]([C@@H](C)O)NC(=O)[C@H](CCN)NC(=O)[C@H](CCN)NC(=O)[C@H]([C@@H](C)CC)NC(=O)[C@@H](CC(C)C)NC(=O)[C@H](CCN)NC1=O)[C@@H](C)O	176 µg/mL (≈ 150 µM)						
1 µg/mL (≈ 0.865 µM)	1 µg/mL (≈ 0.865 µM)	1 µg/mL (≈ 0.865 µM)	1 µg/mL (≈ 0.865 µM)	1 µg/mL (≈ 0.865 µM)	2 µg/mL (≈ 1.73 µM)	CCC[C@@H]1NC(=O)[C@@H](CC(C)C)NC(=O)[C@H](CCN)NC(=O)[C@@H](NC(=O)[C@H](CCN)NC(=O)[C@@H](NC(=O)[C@H](CCN)NC(=O)CCCC[C@@H](C)CC)[C@@H](C)O)CCNC(=O)[C@H]([C@@H](C)O)NC(=O)[C@H](CCN)NC(=O)[C@H](CCN)NC1=O (X1-[Dab]T[Dab][Dab][Dab][dL][Nva][Dab][Dab]T; lactam 4-C)	109 µg/mL (≈ 94.3 µM)						
0.5 µg/mL (≈ 0.433 µM)	0.5 µg/mL (≈ 0.433 µM)	1 µg/mL (≈ 0.865 µM)	0.5 µg/mL (≈ 0.433 µM)	0.5 µg/mL (≈ 0.433 µM)	1 µg/mL (≈ 0.865 µM)	CCCCCCCC(=O)N[C@@H](CCN)C(=O)N[C@H](C(=O)N[C@@H](CCN)C(=O)N[C@H]1CCNC(=O)[C@H]([C@@H](C)O)NC(=O)[C@H](CCN)NC(=O)[C@H](CCN)NC(=O)[C@H](CC(C)C)NC(=O)[C@@H](CC(C)C)NC(=O)[C@H](CCN)NC1=O)[C@@H](C)O (Octanoyl-[Dab]T[Dab][Dab][Dab][dL]L[Dab][Dab]T; lactam 4-C)	150 µg/mL (≈ 130 µM)						
0.5 µg/mL (≈ 0.438 µM)	0.5 µg/mL (≈ 0.438 µM)	1 µg/mL (≈ 0.876 µM)	2 µg/mL (≈ 1.75 µM)	1 µg/mL (≈ 0.876 µM)	0.5 µg/mL (≈ 0.438 µM)	CCCCCCC(=O)N[C@@H](CCN)C(=O)N[C@H](C(=O)N[C@@H](CCN)C(=O)N[C@H]1CCNC(=O)[C@H]([C@@H](C)O)NC(=O)[C@H](CCN)NC(=O)[C@H](CCN)NC(=O)[C@H](CC(C)C)NC(=O)[C@@H](CC(C)C)NC(=O)[C@H](CCN)NC1=O)[C@@H](C)O (Heptanoyl-[Dab]T[Dab][Dab][Dab][dL]L[Dab][Dab]T; lactam 4-C)	216 µg/mL (≈ 189 µM)						
2 µg/mL (≈ 1.66 µM)	4 µg/mL (≈ 3.32 µM)	4 µg/mL (≈ 3.32 µM)	2 µg/mL (≈ 1.66 µM)	2 µg/mL (≈ 1.66 µM)	2 µg/mL (≈ 1.66 µM)	CCCCCCCCC(=O)N[C@@H](CCN)C(=O)N[C@H](C(=O)N[C@@H](CCN)C(=O)N[C@H]1CCNC(=O)[C@H]([C@@H](C)O)NC(=O)[C@H](CCN)NC(=O)[C@H](CCN)NC(=O)[C@H](CC(C)C)NC(=O)[C@@H](Cc2ccccc2)NC(=O)[C@H](CCN)NC1=O)[C@@H](C)O [POLYMYXIN B5] (Nonanoyl-[Dab]T[Dab][Dab][Dab][dF]L[Dab][Dab]T; lactam 4-C)	33 µg/mL (≈ 27.4 µM)						
0.25 µg/mL (≈ 0.218 µM)	0.5 µg/mL (≈ 0.437 µM)	2 µg/mL (≈ 1.75 µM)	0.06 µg/mL (≈ 0.0524 µM)	0.12 µg/mL (≈ 0.105 µM)	1 µg/mL (≈ 0.874 µM)	CC[C@H](C)CCCCC(=O)N[C@@H](CCN)C(=O)N[C@H](C(=O)N[C@H](CO)C(=O)N[C@H]1CCNC(=O)[C@H]([C@@H](C)O)NC(=O)[C@H](CCN)NC(=O)[C@H](CCN)NC(=O)[C@H]([C@@H](C)O)NC(=O)[C@@H](CC(C)C)NC(=O)[C@H](CCN)NC1=O)[C@@H](C)O (X1-[Dab]T[dS][Dab][Dab][dL]T[Dab][Dab]T; lactam 4-C)	189 µg/mL (≈ 165 µM)						

Compound	MIC (Escherichia coli [1]; isolate 14-11, 18 h)	MIC (Klebsiella pneumoniae [2]; ATCC BAA-2146, 18 h)	MIC (Pseudomonas aeruginosa; ATCC 27853, 18 h)	MIC (Acinetobacter baumannii; [6])	MIC (Escherichia coli [3]; ATCC 25922, 18 h)	MIC (Klebsiella pneumoniae [5]; [7])	CC50 at 72 h [4]	MIC (Escherichia coli [1])	MIC (Klebsiella pneumoniae [2])	MIC (Pseudomonas aeruginosa)	MIC (Acinetobacter baumannii; ATCC 19606 = CIP 70.34 = JCM 6841)	MIC (Escherichia coli [3])	MIC (Klebsiella pneumoniae [5])
CCCCCCCC(=O)N[C@@H](CCN)C(=O)N[C@H](C(=O)N[C@@H](CCN)C(=O)N[C@H]1CCNC(=O)[C@H]([C@@H](C)O)NC(=O)[C@H](CCN)NC(=O)[C@H](CCN)NC(=O)[C@H](CC(C)C)NC(=O)[C@@H](Cc2ccccc2)NC(=O)[C@H](CCN)NC1=O)[C@@H](C)O (Octanoyl-[Dab]T[Dab][Dab][Dab][dF]L[Dab][Dab]T; lactam 4-C)	1 µg/mL (≈ 0.841 µM)	1 µg/mL (≈ 0.841 µM)	1 µg/mL (≈ 0.841 µM)	0.5 µg/mL (≈ 0.42 µM)	0.5 µg/mL (≈ 0.42 µM)	1 µg/mL (≈ 0.841 µM)	86 µg/mL (≈ 72.3 µM)						
CC[C@H](C)CCCCC(=O)N[C@@H](CCN)C(=O)N[C@H](C(=O)N[C@@H](CCN)C(=O)N[C@H]1CCNC(=O)[C@H]([C@@H](C)O)NC(=O)[C@H](CCN)NC(=O)[C@H](CCN)NC(=O)[C@H](CC(C)C)NC(=O)[C@@H](Cc2ccccc2)NC(=O)[C@H](CCN)NC1=O)[C@@H](C)O (X1-[Dab]T[Dab][Dab][Dab][dF]L[Dab][Dab]T; lactam 4-C)	0.5 µg/mL (≈ 0.415 µM)	0.25 µg/mL (≈ 0.208 µM)	2 µg/mL (≈ 1.66 µM)	0.25 µg/mL (≈ 0.208 µM)	1 µg/mL (≈ 0.831 µM)	2 µg/mL (≈ 1.66 µM)	71 µg/mL (≈ 59 µM)						
